Measurements taken from ChEMBL document CHEMBL4024789, “Neutral Porphyrin Derivative Exerts Anticancer Activity by Targeting Cellular Topoisomerase I (Top1) and Promotes Apoptotic Cell Death without Stabilizing Top1-DNA Cleavage Complexes” (J Med Chem, 2018).
The source made the active and inactive calls. No cut-off for these calls is given here.

Key:
[1] = biological target: T1, DNA topoisomerase 1 (Homo sapiens) (UniProt P11387); test: Ratio of EC50 for recombinant human topoisomerase-1 expressed in baculovirus infected sf9 cells simultaneously incubated with substrate to EC50 for recombinant human topoisomerase-1 expressed in baculovirus infected sf9 cells preincubated for 5 mins followed by substrate addition
T1 sequence (whole entry): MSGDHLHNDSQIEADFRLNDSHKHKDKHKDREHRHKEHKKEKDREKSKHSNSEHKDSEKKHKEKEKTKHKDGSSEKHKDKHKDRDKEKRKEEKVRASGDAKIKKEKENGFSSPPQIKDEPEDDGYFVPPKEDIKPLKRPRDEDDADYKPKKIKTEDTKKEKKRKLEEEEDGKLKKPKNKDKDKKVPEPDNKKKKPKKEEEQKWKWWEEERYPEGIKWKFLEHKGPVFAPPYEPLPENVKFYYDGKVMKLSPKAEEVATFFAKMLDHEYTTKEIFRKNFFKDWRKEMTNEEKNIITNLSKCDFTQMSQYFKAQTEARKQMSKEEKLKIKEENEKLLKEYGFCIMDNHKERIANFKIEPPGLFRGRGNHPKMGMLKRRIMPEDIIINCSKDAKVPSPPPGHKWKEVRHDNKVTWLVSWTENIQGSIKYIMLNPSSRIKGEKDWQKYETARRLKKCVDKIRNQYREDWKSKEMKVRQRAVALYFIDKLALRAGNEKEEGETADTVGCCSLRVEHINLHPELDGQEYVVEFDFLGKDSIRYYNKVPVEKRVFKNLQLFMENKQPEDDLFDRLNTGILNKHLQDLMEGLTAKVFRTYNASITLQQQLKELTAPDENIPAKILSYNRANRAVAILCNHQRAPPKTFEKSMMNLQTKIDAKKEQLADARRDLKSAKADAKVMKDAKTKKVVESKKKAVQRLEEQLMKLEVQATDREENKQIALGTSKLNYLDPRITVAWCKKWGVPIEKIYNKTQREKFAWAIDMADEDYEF
Summary of the method: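 Recombinant human Top1 purified from baculovirus-infected Sf-9 cells; 30 fmol enzyme with 90 fmol supercoiled pBS (SK+) DNA (3:1 molar ratio) in relaxation buffer. Compound either preincubated with enzyme 5 min before DNA, or added simultaneously; then 37 °C, 15 min. Relaxation on 1% agarose; % inhibition quantified, EC50 from three experiments (mean ± SD).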

[2] = tested on: MCF7; test: Induction of PARP cleavage in human MCF7 cells at 10 uM up to 12 hrs by Western blot method; format: functional, cell-based
Summary of the method: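 MCF7 cells treated with 10 μM for the indicated times. Full-length and cleaved PARP1 detected by Western blot of whole-cell extracts using rabbit polyclonal PARP1 antibody.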

[3] = tested on: MCF7; test: Induction of apoptosis in human MCF7 cells at 10 to 20 uM after 12 hrs by Annexin V-FITC/propidium iodide staining based confocal laser microscopic method relative to control; format: functional
Summary of the method: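 MCF7 cells exposed 12 h, with or without NAC (10 mM) 30 min pretreatment. Phosphatidylserine detected with annexin V-FITC, nuclei counterstained with PI, confocal imaging; annexin V-positive cells counted from ~100 cells (average ± SEM).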

[4] = biological target: T2, DNA topoisomerase 1 (Homo sapiens, UniProt P11387); test: Inhibition of recombinant human topoisomerase-1 expressed in baculovirus infected sf9 cells using supercoiled pBS SK(+) DNA as substrate preincubated for 5 mins followed by substrate addition measured after 15 mins by ethidium bromide staining based agarose gel electrophoresis method
T2 sequence (P11387 whole entry): T1 sequence (whole entry)
Summary of the method: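 Relaxation assay: 90 fmol supercoiled pBS (SK+) DNA with 30 fmol recombinant Top1 (Sf-9/baculovirus). Compound either preincubated with Top1 for 5 min before DNA addition, or added simultaneously with DNA; then 37 °C for 15 min. Vehicle 2% DMSO. Read on 1% agarose gel. EC50 from mean ± SD of three experiments.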

[5] = biological target: T1, DNA topoisomerase 1 (Homo sapiens); test: Inhibition of recombinant human topoisomerase1-[32P]-labeled 25-mer duplex oligonucleotide cleavage complex formation at 10 to 50 uM after 30 mins using topoisomerase1 expressed in baculovirus infected sf9 cells by […]
[6] = tested on: MCF7; test: Cytotoxicity against human MCF7 cells transfected with Top1 SiRNA assessed as reduction in cell viability by MTT assay; format: functional, cell-based
Summary of the method: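 MCF7 cells transfected with Top1 or control siRNA for 72 h; knockdown confirmed by Western blot with actin as loading control. Percent survival then plotted against compound concentration.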

[7] = biological target: T1, DNA topoisomerase 1 (Homo sapiens); test: Binding affinity to recombinant human topoisomerase-1 expressed in baculovirus infected sf9 cells assessed as intrinsic tryptophan fluorescence quenching up to 1.25 uM by Job's plot analysis
Summary of the method: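 Job plot by continuous variation: Top1 (from Sf-9 cells infected with recombinant baculovirus) and compound varied to a combined final 1.25 μM. Tryptophan fluorescence quenching read at 350 nm with excitation at 295 nm. Mean ± SD of three independent experiments.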

[8] = tested on: HEK293; test: Cytotoxicity against HEK293 cells assessed as reduction in cell viability by MTT assay; format: cell-based; conditions: Homo sapiens
Summary of the method: (§1)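 Survival of each cell line measured across a range of compound concentrations. Percent inhibition of viability at each concentration calculated against untreated control and IC50 estimated. MEFs were TDP1+/+ and TDP1–/– primary cells. Mean ± SD of at least three experiments in duplicate.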

[9] = biological target: T1, DNA topoisomerase 1 (Homo sapiens); test: Inhibition of CPT-induced recombinant human EGFP-tagged topoisomerase-1- DNA cleavage complex formation assessed as restoration of Top1 mobility at 20 uM after 10 mins by FRAP assay; design: scale not given: the % may be the effect or the level left
Summary of the method: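 FRAP in living MCF7 cells transiently expressing EGFP-human Top1, 37 °C chamber. Treatment was CPT 5 μM or compound 20 μM for 10 min, or CPT for 10 min then compound for 10 min. A subnuclear spot was bleached for 30 ms at 488 nm; curves normalized to the prebleach signal.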

[10] = tested on: Bacteria; test: Induction of relaxed pBluescript SK(+) DNA intercalation (unknown origin) assessed as negative supercoiling at 50 to 300 uM after 15 mins by agarose gel electrophoresis method
Summary of the method: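 Top1 unwinding assay: relaxed DNA made by reacting excess Top1 with supercoiled pBS (SK+) plasmid (50 fmol), then incubated with compound at 50, 100 or 300 μM; m-AMSA and etoposide as reference intercalator/non-intercalator. Topoisomers resolved on agarose gel.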

[11] = tested on: MCF7; test: Cytotoxicity against human MCF7 cells assessed as reduction in cell viability by MTT assay; format: functional, cell-based; summary of the method: as §1
[12] = tested on: HeLa; test: Cytotoxicity against human HeLa cells assessed as reduction in cell viability by MTT assay; format: functional, cell-based; summary of the method: as §1
[13] = biological target: T1, DNA topoisomerase 1 (Homo sapiens); test: Inhibition of CPT-induced recombinant human topoisomerase1-[…] cleavage complex at 10 to 50 uM after 30 mins using topoisomerase1 expressed in baculovirus infected sf9 cells by […]
[14] = tested on: MCF7; test: Induction of ROS accumulation in human MCF7 cells at 10 uM up to 24 hrs by CM-H2DCFDA dye based spectrofluorometric method relative to control; format: functional
Summary of the method: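 MCF7 cells treated with 10 μM for the indicated times, with 0.2% DMSO as vehicle control, or pretreated with NAC (10 mM) for 30 min. ROS read as DCF fluorescence from CM-H2DCFDA. Mean ± SD of three independent experiments.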

- Ratio EC50 [1]: 4 to 5
- EC50 [4]: 0.381 µM
- inhibition [5]: Active
- Activity [7]: Active
- Activity [9]: 12 to 15%
- Activity [10]: inactive
- inhibition [13]: Active
SMILES: CN(C)c1ccc(-c2c3nc(c(-c4ccc(N(C)C)cc4)c4ccc([nH]4)c(-c4ccc(C(=O)O)cc4)c4nc(c(-c5ccc(C(=O)O)cc5)c5ccc2[nH]5)C=C4)C=C3)cc1
- Activity [2]: Active
- fold change (FC) [3]: 7
- IC50 [6]: 8.15 µM
- IC50 [8]: > 10 µM
- IC50 [11]: 2.17 µM
- IC50 [12]: 4.13 µM
- fold change (FC) [14]: 3 - 5
